To fix the notation:
B1: tRNA (parent)
chain: GUUCCGUUGGCGUAAUGGUAACGCGUCUCCCUCCUAAGGAGAAGACUGCGGGUUCGAGUCCCGUACGGAACG

Fewer inactive variants are shown than the library holds.

The data set covers variants of B1. As to the kind of experiment: yeast fitness relative to wild type (ratio to wild type); higher = fitter; tRNA-Arg(CCU), competitive growth, 37 C, YPD. In outline: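 Start and end populations of a pooled competition were compared by 100-nucleotide paired-end sequencing of gene amplicons. The Saccharomyces cerevisiae strains carried tRNA-Arg(CCU) gene variants at the native genomic locus, synthesised with a 3% per-site mutation rate at 69 sites, and competed in YPD at 37°C for 24 hours in six parallel replicates. Darwinian fitness relative to wild type was based on the change in genotype frequencies. Genotypes required ≥ 100 starting reads, and estimates < 0.5 were set to 0.5.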
As for GUUCCGUUGGCGUAAUGGUCACGCGUCUCGCUCCUAAGGAGAAGACUGCGGGUUCGAGUCCCGUACGGAACG, the yeast fitness was 0.612. To GUUCCGUUGGCGUAAUGGUCACGCAUCUCCGUUUUAAGGACAAGACUGCGGGUUCGAGUACCGUAUGGAACG belongs not above 0.5; to GUUCCGUUGGCGUAAUGGUCACGCGUCUCACUCCUAAGGAGAAGACUGCGGGUUCGAGUCCCGUCCGGAACG, 0.583. The value for GUUCCGUUGGCGUAAUGGUCACGCGUCUCCCUCCUAAGGAGAAGAAUGCGGGUUCGAGUCCCGUACGGAACG was 1.04; that for GUUCCGUUGGCGUAAUGGUCACGCGUCUGCCUCCUAAGGAGAAGACUGCGAGUUCGAGUCCCGUACGGAACG was 0.646. The value for GUUCCGUUGGCGUAAUGGUCACGCGUCUCCCUCCUAAGGAGACGACUGCGGGUUCGAGUCCCGUACGGUCCG was 0.725; that for GUUCCGUUGGCGUAAUGGUCACGCGUCUCACUUUUAAGGAGAAGACUGAGGGUUCGAGUCCGGUACGGAACG was not above 0.5. In the case of GUUCCGUUGGCGUAAUGGUCACGUGUCUCCCUCCUAAGGAGAAGACUGCGGGUUCGAGUCCCGUACGCAACG, the yeast fitness is 0.542.

GUUCCGUUGGCGUAAUGGUCACGCGUCUCCGUCCUAAGGAGAAGACUACCGGUUCGAGUGCCGUACGGAACG: the yeast fitness amounted to 0.722. The value for GUUCCGUUGGCGUAAUGGUCACGCGUCUCCCUCCUAAGGAGGAGACUGCGGGUUCGAGUCCCGUACGGAACG was 0.842. As to GUUCCGUUGGCGUAAUGGUCACGAGUAUCCCUCCUCAGGAGAAGACUGCGGGUUCGAGUCCCGUACGGAACG, the yeast fitness was not above 0.5. To GUUCCGUUGGCGUAAUGGUCACGCGUCUCCCUCCUAAGGAGCAGCCUACGGGUUCGAGUCCCGUACGGAACG belongs 0.565. To GUUCCGUUGGCGUAAUGGGAACGCGUCUCCCUCCUAAGGAGAAGACUGCGGGUUCGAGUCCCGCACGGAACG belongs 0.841. As for GUUCCGUUGGCGUAAUGGUCACGGGUUUCCGUCCUAAGGAGAAGACUGCGGGUCCGAGUCCCGUCCGGAACG, the yeast fitness is not above 0.5. In the case of GUUCCGUUGGCGUAAUGGUCACGCGUCUCCAUCCUAAGGAGAAGACUGCGGGUUCGAGUCCCGUACGGAACG, the yeast fitness was found to be 0.79.

With GUUCCGUUGGCGUAAUGGUCACGCGUCUCCCUCCUAAGGAGAAGACUGCGGGUUCGCGUACCGUACGGAACG, the yeast fitness is not above 0.5. To GUUCCGUUGGCGUAAUGGGAACGCGUCUCCCUCCUAAGGACAAGACUGCGGGUUCGAGUCCCGUAUGGAACG belongs not above 0.5; to GUUCCGUUGGCGUAAUGGUCACGCGUUUCCCUCCUGAGGAGAAGACUGCGGGUUCGAGUCCCGUACGGAACG, 0.62.

GUUCCGUUGGCGUAAUGGUCACGCGUCUCCCUCCUACGGAGAGGACUGCGGGUUUGAGUCCCGUACGGAACG: the yeast fitness was not above 0.5.

For the variant GUUCCGUUGGCGUAAUGGGAACGCGUCUCCCUCCUAAGGAAAAGACUCUGGGUUCGCGUCCCGUACGGAUCG, the yeast fitness is not above 0.5. In the case of GUUCCGUUGGCGUAAUGGGAACGCGUCUCCCUCCUAACGAGAAGACUGCGGGUUCGUGUCCCGUACGGAACG, the yeast fitness stood at 0.552. To GUUCCGUUGGCGUAAUGGUCAUGCGUCUCCCUCCUAAGGAGAAGACUGCGGGUUCGAGUCGCGUACGGAACG belongs not above 0.5; to GUUCCGUUGGCGUAAUGGUCACGCGUCUUCCACCUAAGGAGAAGACUGCGGGUUCGAGUCCCGUACGGAACG, not above 0.5. To GUUCCGUUGGCGUAAUGGUCACGCGUCUCCCUUCUAGGGAGAAGUCUACGGGUUCCAGUCCCGUACGGAACG belongs not above 0.5; to GUUCCGUUGGCGUAAUGGUCACGCGUCUCCCUCGUAAGGAGAAGACUGCGGGUUCGAGUCCCGUACGGUACG, 0.549; to GUUCCGUUGGCGUAAUGGUCACGUGUCUCCGUCCUAUGGAGAAGACUGCGGGUUCGAGUGCCGUACGGAACG, not above 0.5. In the case of GUUCCGUUGGCGUAAUGGUCACGCGUCUCCCUCCUAAGGAGAAGAAUGGGGGUUCGAGUCCCAUACGGAACG, the yeast fitness is not above 0.5.

Turning to GUUCCGUUGGCGUAAUGGGAACGCGUCUCCCUCCUAAGAGGAAGACUGCGGGUUCGAGUCCCGUACGGAACG, the yeast fitness is 0.56.

As to GUUCCGUUGGCGUAAUGGUCACGCGUCUUCCUCCUAAGGAGAAGACUGGGGGUUCGAGUCCCGUACGGAACG, the yeast fitness was 0.612. To GUUCCGUUGGCGUAAUGGUCACGCGUCUCCCUCCUAAGGAGAAGACUGUGGGUUCGAGCCCCGUACGGAACG belongs 0.588; to GUUCCGUUGGCGUAAUGGGAACGCGUCUCCCUCCUAAGGAGAAGACUGCGGGUUCGACUCCCGUACCGAACG, 0.61; to GUUCCGUUGGCGUAAUGGUCACGCGUCUCCCUCCUAAGGAGAAGCCUGCGGGUUCGAGUCCCGUACGGAACG, 0.843.

For GUUCCGUUGGCGUAAUGGUCACGCGUCUCCCUCCUAAGGAGAAGACUGCGGGUUCGAGUCUCGUACGGAACG, the yeast fitness was 0.806.

GUUCCGUUGGCGUAAUGGUCCCGCGUUUCCCUCCUAAGGAGAAGAAUGCGGGUUCGAGUCCCGUACGGAACG: the yeast fitness worked out at 0.6. Regarding GUUCCGUUGGCGUAAUGGUCACGCGUCUCCCUCCUAAGGAGAAGACUGCGGGUUGGAGUCCCGUACGGAACG, the yeast fitness is 0.59. To GUUCCGUUGGCGUAAUGGUCACGCGUCUCCCUCCUGAGGAGAAGACUAUGGGUUCGAGUCCCGUACGGAACG belongs not above 0.5. On to GUUCCGUUGGCGUAAUGGUCACGCGUCUCGCUGCUAAGGAGAAGACUGCGGGUUCGAGUCCCGUACGGAACG, for which the yeast fitness is not above 0.5.

Source of the values: the RNAGym collection of RNA variant scans (doi:10.1126/science.aae0568).
